According to article PMC8721254 (Journal of Advanced Research, 2021):

Assays:
[1] = test system: BSMCs; assay: Intracellular H2S release; assay type: cell-based; details: WSP-1-preloaded BSMCs, 40 min
How it was run: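 Bronchial smooth muscle cells were grown at 37 °C in 5% CO2 with 1% pen/strep and seeded at 30 × 10^3 cells/well. Cells were loaded with the H2S-sensitive dye WSP-1, then exposed to test compound, vehicle, or diallyl disulfide as reference donor. Fluorescence was recorded spectrofluorometrically for 40 min and expressed as fluorescence index, mean ± SEM.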

[2] = test system: RBL-2H3 cells; assay: β-hexosaminidase; assay type: cell-based, rat; details: DNP-HSA-induced degranulation of RBL-2H3
How it was run: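 Rat basophilic leukaemia RBL-2H3 cells were seeded at 72 × 10^3 cells/well and sensitized overnight with anti-DNP-HSA IgE, then moved to DMEM containing 1 mg/mL BSA. Test compound, vehicle (0.1% DMSO) or cromolyn was preincubated 5 min at 37 °C, and degranulation was triggered with DNP (10 ng/mL). After 1 h, supernatant β-hexosaminidase was read at 405 nm with p-nitrophenyl-N-acetyl-β-D-glucosaminide substrate. Values are relative to DNP-HSA as 100%, analysed by one-way ANOVA/Bonferroni.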

[3] = test system: OVA-induced allergic lung inflammation; assay: OVA-induced allergic lung inflammation and remodeling; assay type: in vivo, Balb/c mice; details: mice, oral, equimolar doses equivalent to 5.5 mg/kg prednisone (compound 7 9.1 mg/kg); for number of peribronchiolar eosinophils / number of peribronchiolar mast cells: vs allergic mice; for peribronchiolar collagen density / peribronchiolar smooth muscle (α-actin): vs vehicle-treated allergic mice
How it was run: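 Male Balb/c mice, 4–5 weeks old (n = 5/group), sensitized with subcutaneous OVA on alum on days 1 and 11 plus intranasal OVA on day 11. Intranasal OVA challenges followed on two consecutive days weekly for six weeks; controls got saline. Oral dosing in 0.5% carboxymethyl cellulose (1 mL/kg) was given 30 min before each challenge, then daily for 4 weeks until euthanasia. Formalin-fixed lungs were scored for α-actin (immunohistochemistry) and collagen (Masson's trichrome); one-way ANOVA with Tukey test.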

[4] = Chemical stability in simulated gastric fluid; assay type: physicochemical; details: simulated gastric fluid (SGF) without pepsin, pH 1.2
How it was run: (§1)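 Test compound was taken from a 10 mM DMSO stock and diluted into PBS pH 7.4 or pepsin-free SGF pH 1.2 (0.5% DMSO final), in triplicate. Samples were incubated at 37 ± 0.5 °C for 24 h with sampling at intervals. Parent compound, glucocorticoid, H2S-donor moiety and succinate metabolite were quantified by C18 RP-HPLC (CH3CN/water 0.1% TFA gradient; UV 234/250/300 nm) against calibration standards. Results are % remaining, mean ± SD, n = 3.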

[5] = Chemical stability in saline phosphate buffer; assay type: physicochemical; details: phosphate buffered saline (PBS), pH 7.4
How it was run: as §1

[6] = Enzymatic stability in human serum; assay type: in vitro ADME
How it was run: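 Sterile-filtered human serum was spiked with test compound from a 10 mM DMSO stock (1% DMSO), in triplicate, at 37 °C. Aliquots taken at intervals up to 24 h were deproteinized with an equal volume of CH3CN containing 0.1% TFA. Samples were vortexed, sonicated 3 min, centrifuged 5 min at 2500 g, filtered, and analysed by C18 RP-HPLC against calibration standards. Half-life is reported as mean ± SD, n = 3.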

[7] = test system: BSMCs; assay: Membrane hyperpolarizing effects on BSMCs; assay type: cell-based; details: reference NS1619 10 µM

remaining at 24 h, 50 µM [4] | remaining at 24 h, 50 µM [5] | half-life at 100 µM [6] | SMILES | Intracellular H2S release, fluorescence index (FI) ([1]; 100 µM, vs vehicle) | inhibition of mast cell degranulation (β-hexosaminidase release) ([2]; 100 and 300 µM) | number of peribronchiolar eosinophils [3] | number of peribronchiolar mast cells [3] | peribronchiolar collagen density [3] | peribronchiolar smooth muscle (α-actin) [3] | Intracellular H2S release, fluorescence index (FI) ([1]; 100 and 300 µM) | Intracellular H2S release, fluorescence index (FI) ([1]; 300 µM) | inhibition of mast cell degranulation (β-hexosaminidase release) ([2]; 300 µM) | hyperpolarizing effect compared to NS1619 10 µM ([7]; 100 µM) | hyperpolarizing effect compared to NS1619 10 µM ([7]; 300 µM)
 |  |  | C=CCSSCC=C [DADS, diallyl disulfide, reference compound] | significant FI increase |  |  |  |  |  |  |  |  |  | 
 |  |  | C[C@]12C=CC(=O)C=C1CC[C@@H]1[C@@H]2C(=O)C[C@@]2(C)[C@H]1CC[C@]2(O)C(=O)CO [Compound 2, prednisone, reference compound] |  | totally inactive | significantly reduced | significantly reduced | efficient in reducing | efficient in reducing |  |  |  |  | 
99 ± 1% | 99 ± 2% | 9 ± 2 min | C[C@]12C=CC(=O)C=C1CC[C@@H]1[C@@H]2C(=O)C[C@@]2(C)[C@H]1CC[C@]2(O)C(=O)COC(=O)CCC(=O)Oc1ccc(-c2cc(=S)ss2)cc1 [Compound 8, 2-((8S,9S,10R,13S,14S,17R)-17-hydroxy-10,13-dimethyl-3,11-dioxo-6,7,8,9,10,11,12,13,14,15,16,17-dodecahydro-3H-cyclopenta[a]phenanthren-17-yl)-2-oxoethyl (4-(3-thioxo-3H-1,2-dithiol-5-yl)phenyl) succinate] |  |  |  |  |  |  | did not cause any significant increase in fluorescence |  |  |  | 
 |  |  | NC(=S)c1ccc(O)cc1 [TBZ, 4-hydroxy-thiobenzamide, reference compound] | slight increase of FI |  |  |  |  |  |  | massive increase in FI | significant inhibition of RBL-2H3 degranulation | 38% | 43%
99 ± 1% | 97 ± 1% | 15 ± 2 min | C[C@]12C=CC(=O)C=C1CC[C@@H]1[C@@H]2C(=O)C[C@@]2(C)[C@H]1CC[C@]2(O)C(=O)COC(=O)CCC(=O)Oc1ccc(C(N)=S)cc1 [Compound 7, 4-carbamothioylphenyl (2-((8S,9S,10R,13S,14S,17R)-17-hydroxy-10,13-dimethyl-3,11-dioxo-6,7,8,9,10,11,12,13,14,15,16,17-dodecahydro-3H-cyclopenta[a]phenanthren-17-yl)-2-oxoethyl) succinate] |  | significant inhibitory effect on mast cell degranulation | significantly reduced | significantly reduced | significantly more efficient than the parent prednisone | significantly more efficient than the parent prednisone | significant increase in the intracellular level of H2S |  |  | about 240% | about 309%
99 ± 1% | 99 ± 2% | 10 ± 1 min | C[C@@H]1C[C@H]2[C@@H]3CCC4=CC(=O)C=C[C@]4(C)[C@@]3(F)[C@@H](O)C[C@]2(C)[C@@]1(O)C(=O)COC(=O)CCC(=O)Oc1ccc(-c2cc(=S)ss2)cc1 [Compound 6, 2-((8S,9R,10S,11S,13S,14S,16R,17R)-9-fluoro-11,17-dihydroxy-10,13,16-trimethyl-3-oxo-6,7,8,9,10,11,12,13,14,15,16,17-dodecahydro-3H-cyclopenta[a]phenanthren-17-yl)-2-oxoethyl (4-(3-thioxo-3H-1,2-dithiol-5-yl)phenyl) succinate] |  |  |  |  |  |  | did not cause any significant increase in fluorescence |  |  |  | 
